TLR9-MyD88 inh = inhibitors of human TLR9-MyD88 binding | CHO BLA complementation TLR9-MyD88, CCF4 FRET ratio | 340,000 compounds, 0.21% hits | AID 504734 | inhibition, % at 4.98 µM;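 active = inhibition above the mean over all tested compounds plus 3 SD, cut at about 21% in these data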;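 note: 0% = DMSO only wells and 100% = clavulanate BLA inhibitor control wells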
XBP1 UPR activ = activators of adaptive arm of unfolded protein response (XBP1); activation, % at 20 µM; CHO-XBP1 luciferase reporter, IRE1-XBP1 UPR activation, luminescence; percent of tunicamycin response, DMSO as zero; 330,000 compounds, 0.33% hits;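 active = versus positive control, 20 µM dose yields 30% or more activation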;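 note: 100% = tunicamycin at 10 µg/mL and 0% = DMSO only wells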
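Material: IRE1-XBP1 luciferase reporter CHO line / Quantity: one thousand reporter cells per well / Buffer or medium: F12 with 10% serum / Compound: 20 µM single concentration, DMSO 1% / Times: 6 h treatment, 37 °C / Detection: Steady-Glo luciferase glow luminescence, 10 min after reagent addition / Benchmarks: tunicamycin high, DMSO low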
TLR4-MyD88 BLA = inhibitors of human TLR4-MyD88 binding. HeLa CL3-4 TLR4/MyD88 BLA complementation, FRET ratio. inhibition, % at 8.4 µM. 200,000 compounds, 0.18% hits. AID 861; in the data active = inhibition above about 25%;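 note: 0% = vehicle and 100% = reference inhibitor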
NOD2-RIPK2 inh = NOD2-RIPK2 protein interaction inhibition; O43353; CHO BLA complementation NOD2-RIPK2, CCF4 ratio; inhibition, % at 4.98 µM; 360,000 compounds, 0.38% hits; AID 624267; in the data active = inhibition above about 21%;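 note: 0% = vehicle only and 100% = reference blocker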
UPR CHOP act = activators of apoptotic arm of unfolded protein response (CHOP); CHO-CHOP luciferase reporter, UPR activation, luminescence; percent of tunicamycin response over DMSO baseline; activation, % at 10 µM; 330,000 compounds, 0.34% hits; AID 449763;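 active = at 10 µM dose, activation of 40% or more, normalized to positive control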;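 note: 100% = tunicamycin at 10 µg/mL and 0% = DMSO alone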
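System: CHO-CHOP luciferase reporter cell line; amount: 500 cells/well; buffer or medium: F12 medium containing 10% fetal bovine serum; incubation: 6 h compound exposure at 37 °C after overnight seeding; measured by: luciferase luminescence after 10 min with Steady-Glo reagent; evaluation: % reporter activation, DMSO baseline versus tunicamycin full activation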
CHOP inhibitor = inhibitors of CHOP induction in ER stress response | inhibition, % at 10 µM | 220,000 compounds, 3.8% hits | CHO-K1 CHOP-promoter luciferase, tunicamycin-induced, 15-18 h;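 active = compounds that reduced the stress-induced luciferase reporter signal by more than about 70% of percent inhibition, limit read from the data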;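 note: 0% = tunicamycin plus vehicle and 100% = wells without tunicamycin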
TLR9-MyD88 conf = confirmation of human TLR9-MyD88 binding inhibitors; 680 compounds, 51% hits; AID 540250; CHO TLR9/MyD88 BLA complementation, CCF4 FRET ratio; shares compounds with TLR9-MyD88 inh; inhibition, % at 4.98 µM;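 active = mean inhibition across three repeats above about 21% taken from the earlier screen, limit read from the data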;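 note: blue over green emission ratio reports constitutive TLR9 MyD88 association via BLA complementation; 0% = DMSO vehicle wells and 100% = clavulanate BLA inhibitor wells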
Target sequence (Q9NR96 whole entry, looked up): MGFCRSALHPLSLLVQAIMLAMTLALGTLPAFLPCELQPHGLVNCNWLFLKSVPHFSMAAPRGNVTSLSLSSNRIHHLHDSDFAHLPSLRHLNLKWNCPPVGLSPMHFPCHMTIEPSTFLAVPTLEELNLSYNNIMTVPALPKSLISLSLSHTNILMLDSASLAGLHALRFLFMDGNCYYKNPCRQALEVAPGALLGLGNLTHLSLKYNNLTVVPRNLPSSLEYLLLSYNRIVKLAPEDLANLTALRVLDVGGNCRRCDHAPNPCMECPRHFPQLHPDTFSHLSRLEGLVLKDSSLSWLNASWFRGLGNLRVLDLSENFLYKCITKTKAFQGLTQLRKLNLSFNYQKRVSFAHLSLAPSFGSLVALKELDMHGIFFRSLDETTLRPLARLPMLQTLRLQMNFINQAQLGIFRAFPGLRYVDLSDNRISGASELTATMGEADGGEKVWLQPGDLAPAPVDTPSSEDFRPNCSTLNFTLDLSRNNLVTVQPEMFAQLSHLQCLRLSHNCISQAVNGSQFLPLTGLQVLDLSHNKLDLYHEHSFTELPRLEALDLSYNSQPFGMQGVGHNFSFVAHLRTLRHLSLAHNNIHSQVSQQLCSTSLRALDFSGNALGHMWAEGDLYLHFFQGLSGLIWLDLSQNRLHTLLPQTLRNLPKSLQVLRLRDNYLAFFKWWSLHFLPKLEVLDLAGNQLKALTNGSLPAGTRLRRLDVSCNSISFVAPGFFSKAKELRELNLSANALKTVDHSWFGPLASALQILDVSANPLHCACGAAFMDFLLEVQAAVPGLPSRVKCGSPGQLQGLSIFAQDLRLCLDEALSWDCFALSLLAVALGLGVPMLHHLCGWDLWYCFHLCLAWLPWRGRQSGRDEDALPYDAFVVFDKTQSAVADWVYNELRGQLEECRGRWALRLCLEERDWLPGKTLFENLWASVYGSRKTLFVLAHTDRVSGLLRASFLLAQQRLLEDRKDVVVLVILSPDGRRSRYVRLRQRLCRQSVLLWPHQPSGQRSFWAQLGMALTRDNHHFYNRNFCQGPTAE
BLA nonselective = non-selective beta-lactamase inhibitors in TLR9-MyD88 counter-screen | CHO-BLA cells, CCF4 FRET ratio, BLA reporter | AID 540251 | shares compounds with TLR9-MyD88 inh | inhibition, % at 4.98 µM | 680 compounds, 7% hits;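 active = mean inhibition above a 50% cutoff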;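 note: counterscreen of TLR9-MyD88 hits on CMV-driven BLA in CHO-K1 cells; 0% = DMSO alone and 100% = clavulanate blocking BLA; higher means less blue over green ratio so more BLA blockade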
TLR9 CHO cytotox = counter-screen for TLR9-MyD88 inhibitors: cytotoxicity in CHO cells. shares compounds with TLR9-MyD88 inh. luminescence. inhibition, % at 4.98 µM. 680 compounds, 39% hits; in the data active = inhibition above about 11%
The depositor's hits bear a star; . = no result shown. The full list was thinned out, with hits kept by preference.

SMILES | TLR9-MyD88 inh | XBP1 UPR activ | TLR4-MyD88 BLA | NOD2-RIPK2 inh | UPR CHOP act | CHOP inhibitor | TLR9-MyD88 conf | BLA nonselective | TLR9 CHO cytotox
CSc1ccccc1NC(=O)Nc1cccc(Cl)c1C | 3 | -1 | -18 | -5 | 2 | 66 | . | . | .
COc1cc(/C=C2\SC(=S)N(Nc3ncc(C(F)(F)F)cc3Cl)C2=O)ccc1O | 26* | 5 | 11 | 13 | 3 | 5 | 1 | 2 | 4
COc1ccc(O)c(/C=N/NC(=S)Nc2cccnc2)c1 | 29* | -3 | -3 | 5 | 0 | 34 | 15 | 8 | 17*
O=CN1CCN(C(=O)c2ccccc2Cl)CC1 | 44* | -3 | -2 | -5 | -2 | 10 | -5 | -5 | -2
Cc1ccc(S(=O)(=O)/N=C2/NC(=O)/C(=C/c3cc([N+](=O)[O-])ccc3O)S2)cc1 | 27* | -4 | . | 18 | -2 | . | 10 | 15 | -2
O=C(NCc1cccc(F)c1)c1cccc2c1C(=O)c1ccc(N3CCC(Cc4ccccc4)CC3)cc1S2(=O)=O | 50* | -2 | . | 21* | 0 | . | 44* | 46 | 7
O=Nc1c(O)n(Cc2ccccc2)c2ccccc12 | 9 | -3 | . | 2 | 1 | 15 | . | . | .
CN(Cc1ccc(C(C)(C)C)cc1)C(=O)c1ccc2c(c1)OCO2 | 4 | -1 | . | 0 | -1 | . | . | . | .
COc1ccc2ccccc2c1/C=N/NC(=O)c1cccc(Br)c1 | -6 | -3 | -5 | -6 | 2 | 33 | . | . | .
COc1ccc(-c2cc(C(=O)NCc3ccco3)c3ccccc3n2)c(OC)c1 | 33* | 0 | . | -4 | 0 | . | 1 | -1 | -2
O=C(NCc1cccc(C(F)(F)F)c1)c1cccc2c1C(=O)c1ccc(N3CCC(Cc4ccccc4)CC3)cc1S2(=O)=O | 31* | -1 | . | 20 | 0 | . | 45* | 47 | 8
CNC(=O)/C(C#N)=C/c1ccc(-c2ccccc2[N+](=O)[O-])o1 | -5 | 4 | -6 | 0 | 3 | 38 | . | . | .
CCOc1ccccc1NC(=O)c1nc(S(=O)(=O)Cc2cccc(C)c2)ncc1Cl | -5 | -10 | . | -14 | -10 | . | . | . | .
O=C(COC(=O)/C=C/c1ccc(F)cc1)NC1CCS(=O)(=O)C1 (centres undefined) | -8 | 1 | . | -18 | -1 | . | . | . | .
CC1(C)Cc2c(cnn2-c2ccccc2)C(=O)/C1=N\NC(=O)c1ccncc1 | 1 | -1 | -9 | -2 | -1 | . | . | . | .
COc1ccc2nc(C3CCCCC3)c3c(c2c1)CCC3 | -3 | 4 | . | -2 | 2 | . | . | . | .
O=C1C=CC(=O)N1c1ccc2c(c1)C(NC(=O)C(F)(F)F)c1ccccc1-2 (centres undefined) | 30* | . | . | 5 | . | . | 36* | 11 | 98*
CCOC(=O)C1CCN(C(c2cccnc2)c2c(NC(=O)c3ccco3)sc(C)c2C)CC1 (centres undefined) | 0 | 2 | -9 | 0 | 0 | . | . | . | .
CCOC(=O)C(=Cc1ccc(N(C)C)cc1)C(=O)c1ccccc1 | . | . | . | 18 | . | . | . | . | .
COC1C=CC=C(C)C(=O)NC2=CC(=O)C(N)=C(CC(C)CC(OC)C(O)C(C)C=C(C)C1OC(N)=O)C2=O (centres undefined) | 24* | . | . | 13 | . | . | 2 | -4 | 85*
CC(NC(=O)c1ccccc1)C(=O)N/N=C/c1cccc([N+](=O)[O-])c1 (centres undefined) | 4 | 1 | -2 | -7 | 5 | -9 | . | . | .
CC(C)N(CCC(=O)c1ccc2ccccc2c1)Cc1ccccc1 | 21* | -10 | . | 6 | 25 | -125 | -3 | -1 | 49*
CCCCN(CCCC)c1nc2ccccc2nc1C(C#N)C(=O)NCCCOC (centres undefined) | 40* | 0 | 19 | -8 | 0 | 15 | 9 | 13 | 6
O=C(c1cc2ccccc2o1)N1CCN(c2cccc(Cl)c2)CC1 | 0 | -3 | . | 4 | 1 | . | . | . | .
COc1ccc(S(=O)(=O)N2CCCCC2)cc1NC(=O)c1ccc([N+](=O)[O-])o1 | 22* | 4 | 9 | 10 | 16 | -49 | 3 | 6 | 22*
SMILES | TLR9-MyD88 inh | XBP1 UPR activ | TLR4-MyD88 BLA | NOD2-RIPK2 inh | UPR CHOP act | CHOP inhibitor | TLR9-MyD88 conf | BLA nonselective | TLR9 CHO cytotox
O=C(NCc1ccco1)c1cccc2c1C(=O)c1ccc(N3CCC(Cc4ccccc4)CC3)cc1S2(=O)=O | 27* | -4 | . | 32* | 5 | . | 37* | 39 | 6
O=C(NCc1ccco1)c1cccc2c1C(=O)c1ccc(/C=C/c3ccccc3)cc1S2(=O)=O | 30* | 7 | . | 5 | 3 | . | 47* | 52* | 12*
CCS(=O)(=O)c1ccc(C(=O)NC2CC2)c(Cl)c1Cl | -1 | 1 | -13 | -7 | 1 | -16 | . | . | .
Cc1c(NC(=O)CSc2nnc(-c3ccncc3)o2)c(=O)n(-c2ccccc2)n1C | -3 | -3 | 5 | 3 | 0 | -4 | . | . | .
CS(=O)(=O)c1cnc(-c2cccnc2)nc1N | 22* | -1 | -2 | -12 | 0 | -11 | 0 | -1 | 6
COc1ccc(-c2cc(C(F)(F)F)c3c(N)c(C(=O)NCCSC)sc3n2)cc1 | 22* | 55* | . | 6 | 1 | . | 74* | 73* | 14*
Cc1ccc(Cn2ncc3c(NN)ncnc32)cc1 | -6 | -2 | . | -3 | -1 | . | . | . | .
O=c1ccc2ccc(O)cc2o1 | -1 | . | . | -7 | . | . | . | . | .
COc1cc(C(=O)NC2CCN(Cc3ccccc3)CC2)cc(Cl)c1OC | 26* | 6 | . | 6 | 4 | . | 5 | 4 | 5
Cc1ccc2[nH]c(CSc3ccccc3)cc(=O)c2c1 | 5 | 1 | . | 0 | 5 | . | . | . | .
Cc1ccc(Cl)c(NC(=O)COC(=O)c2ccccc2C(=O)c2ccc(Cl)c([N+](=O)[O-])c2)c1Cl | 27* | . | 13 | -2 | . | 37 | 29* | 18 | 15*
CC(C)c1nc2sc3c(NCc4ccccc4)ncnc3c2c2c1COC(C)(C)C2 | -2 | 7 | -9 | -14 | -3 | 65 | . | . | .
C/C(=N/NS(=O)(=O)c1ccc(C)cc1)c1ccc(NC(=O)C(F)(F)F)cc1 | 22* | 3 | -6 | 3 | 4 | -2 | 9 | 9 | -1
CS(=O)(=O)c1sc2nc(-c3cccs3)cc(-c3ccccc3)c2c1N | 25* | 1 | 15 | 3 | -3 | 30 | 19 | 17 | 4

From PubChem
